Test [1] deals with HL-60. The test is described as follows: Cytotoxicity against human HL60 cells. Type of test: functional, cell-based.
Test [2] relates to Escherichia coli. As to the kind of experiment: Antibacterial activity against Escherichia coli HBI 101 at 10 ug/disk by agar plate diffusion assay. The note with it: read-out: IZ. Format: functional. The method in brief: (§1)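 Paper disks (5.5 mm) loaded with 5 or 10 μg of pure compound, laid on agar plates seeded with the test organism. Plates incubated 24 h at 37 °C, then inspected for inhibition zones.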

Test [3] has as its system Escherichia coli. As to the kind of experiment: Antibacterial activity against Escherichia coli ATCC 25922 at 10 ug/disk by agar plate diffusion assay. The note with it: read-out: IZ. Format: functional. In outline:
as §1

The test system of test [4] is Staphylococcus aureus. As to the kind of experiment: Antibacterial activity against Staphylococcus aureus ATCC 25923 at 10 ug/disk by agar plate diffusion assay. The note with it: read-out: IZ. Type of test: functional. In outline:
as §1

The test system of test [5] is Bacillus subtilis. As to the kind of experiment: Antibacterial activity against Bacillus subtilis 168 at 5 ug/disk by agar plate diffusion assay. Format: functional. As to conditions: read-out: IZ. The method in brief: as §1
The subject of test [6] is Staphylococcus aureus. The test is described as follows: Antibacterial activity against Staphylococcus aureus ATCC 25923 at 5 ug/disk by agar plate diffusion assay. Format: functional. The note with it: read-out: IZ. In outline:
as §1

The subject of test [7] is Bacillus subtilis. The test is described as follows: Antibacterial activity against Bacillus subtilis 168 at 10 ug/disk by agar plate diffusion assay. Type of test: functional. As to conditions: read-out: IZ. In outline:
as §1

For test [8], the system named is Escherichia coli. The test is described as follows: Antibacterial activity against Escherichia coli ATCC 25922 at 5 ug/disk by agar plate diffusion assay. Type of test: functional. As to conditions: read-out: IZ. The method in brief:
as §1

For test [9], the system named is Candida albicans. As to the kind of experiment: Antifungal activity against Candida albicans at 5 ug/disk by agar plate diffusion assay. Type of test: functional, organism-based. In outline: as §1
The test system of test [10] is Candida albicans. The test is described as follows: Antifungal activity against Candida albicans at 10 ug/disk by agar plate diffusion assay. Type of test: functional, organism-based. The method in brief: as §1
The subject of test [11] is Escherichia coli. The test is described as follows: Antibacterial activity against Escherichia coli HBI 101 at 5 ug/disk by agar plate diffusion assay. Format: functional. As to conditions: read-out: IZ. In outline:
as §1

Active and inactive are the calls of the source. No cut-off for these calls is given here.

For the compound `O=C(O)CC1OC(=O)c2c(O)cc(O)cc21` (stereo unspecified), the Activity result in [1] was “Not toxic”.
Regarding `COc1cc(O)c2c(c1)C(=O)C13C(=C(O)C4[C@@H](O)C1C1[C@H](O)C3C(O)=C3C(=O)c5c(O)cc(OC)cc5C(=O)C341)C2=O` (stereo partly specified) [CYTOSKYRIN A], the zone of inhibition at 10 µg/disc in test [2] worked out at 9 mm; in test [3], 11 mm; in [4], 10 mm; in test [7] it was 12 mm. Besides, the zone of inhibition at 5 µg/disc in test [5] came out at 8 mm; in test [6], 8.5 mm; in test [8], 9 mm; in [11], 8 mm. The outcome in test [9] and in test [10] was inactive.
On to `COc1cc(O)c2c(c1)C(=O)c1cc(O)cc(O)c1C2=O` [LUNATIN], for which the zone of inhibition at 10 µg/disc amounted to 10.5 mm in test [2], 11 mm in [3], 10 mm in [4] and 9 mm in [7]. Further, the zone of inhibition at 5 µg/disc in test [5] was determined as 7.5 mm; in test [6] it was 8.5 mm; in [8], 9 mm; in [11], 8 mm. Moreover, the result in [9] and in test [10] was inactive.

The values are drawn from ChEMBL document CHEMBL1148142, “New metabolites from sponge-derived fungi Curvularia lunata and Cladosporium herbarum” (J Nat Prod, 2002).
